Results from PubChem BioAssay.
Results filed as inconclusive are left out.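 Rule for the calls, unless noted: active = RAM network inhibition above 8.4% in each of two replicates, 3 SD over the compound average; inconclusive = above 8.4% inhibition in only one replicate; inactive = 8.4% inhibition or less in each replicate.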

How the values were obtained:
[1] = S. cerevisiae growth inhibition in permissive medium (OD615), pilot counter-assay for S. cerevisiae lifespan shortening project, permissive growth control (AID 705;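 active = growth inhibition above 25% in both replicates, a cutoff set 3 SD above the mean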); conditions: OD615, 24 h, at 10 µM, hits give high values
How it was run: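 System: Engineered DeaD yeast | Buffer or medium: SC raffinose/galactose permissive medium | Doses: 10 µM single dose, 0.25% DMSO | Times: 24 h exposure, 30 °C | Measured by: OD615 turbidity read | Read-out: Yeast growth inhibition indicated by reduced 24 h OD615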

[2] = S. cerevisiae growth inhibition in restrictive medium, OD615, pilot screen, restrictive growth control, yeast lifespan reduction project (AID 706;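 active = growth inhibition above a set limit, 3 SD over mean compound inhibition, in both replicates, cut at about 43% in these data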;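 note: modified DeaD lifespan yeast strain shifted to restrictive glucose medium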); conditions: OD615, 48 h, at 10 µM, hits give high values
How it was run: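 Assay system: engineered S. cerevisiae DeaD strain; Buffer or medium: CSMM-D glucose medium; Dosing: 10 µM compound, 0.25% DMSO; Times: cell pre-growth 4 h, compound exposure 48 h, 30 °C; Detection: absorbance (optical density) measured at 615 nm.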

[3] = doxorubicin toxicity protection in MRP-1 cells – H69AR cells, CellTiter-Glo, duplicate, MRP-1 activator project, pilot screen (AID 807;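 active = viability increase at or above a cutoff of the median across tested compounds plus 3 SD, cut at about 8.5% in these data, passing the limit was not always enough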;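 note: compound pretreatment 18-22 h then 72 h combined with doxorubicin; 0% = doxorubicin alone and 100% = vehicle without doxorubicin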); conditions: H69AR viability with doxorubicin, CellTiter-Glo luminescence; at 10 µM; hits give high values
[4] = viability of HCT116 without oncogenic beta-catenin – human colon tumor cells, pilot screen (AID 823;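 active = cell viability at or below a set limit in both duplicate runs, the limit being the all-compound median minus 4 SD, cut at about 23% in these data, passing the limit was not always enough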;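 note: 0% = wells killed by 20 µM Hyamine and 100% = untreated DMSO cell wells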); conditions: HCT116 beta-catenin knockout viability, CellTiter-Glo, 60 h; at 10 µM; hits give low values
[5] = viability of PTEN-null HCT116 cells – cell-based, HCT116 clonal line, CellTiter-Glo, pilot screen (AID 824;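 active = viability at or below 27.92% in each of two runs, the all-compound median minus 4 SD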;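 note: 0% = 20 µM Hyamine control and 100% = vehicle cell control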); conditions: HCT116 PTEN-deleted viability, 60 h, at 10 µM, hits give low values
[6] = RAM pathway blockade in budding yeast – dse1pr::URA3 reporter, 5-FOA selection, pilot screen (AID 869;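 active = inhibition over a set limit, the all-compound mean plus 3 SD, in both replicate runs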;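 note: 0% = DMSO wells with no growth and 100% = 10 µM 1-NA-PP1 with full growth; RAM network block rescues cells from 5-FOA so hits raise OD615 growth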); conditions: S. cerevisiae dse1pr::URA3 5-FOA growth, OD615, 2 d; at 10 µM; hits give high values; strain carries analog-sensitive mutant Cbk1 kinase
[7] = RAM signaling pathway blockade in yeast – S. cerevisiae, Pdr1DBD-CYC8 efflux-inhibited sensitized strain, primary screen (AID 1298);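 note: 0% = DMSO untreated cells without growth and 100% = 10 µM 1-NA-PP1 full growth; higher means more yeast growth rescued from 5-FOA killing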; conditions: S. cerevisiae cbk1-as DSE1-URA3 strain, 5-FOA growth OD615, 2 d; at 50 µM; hits give high values

CCOCCn1c(CN2CCC(C)CC2)nc2c1c(=O)n(C)c(=O)n2C
inactive: growth inhibition [1] 7.15% | growth inhibition [2] -2.44% | viability increase [3] -1.22% | viability [4] 91.8% | viability [5] 91.5% | inhibition [6] 0.02% | RAM network inhibition [7] -0.56%

Cc1c(NC(=O)OCc2ccccc2)c(=O)n(-c2ccccc2)n1C
inactive: growth inhibition [1] -7.33% | growth inhibition [2] -0.325% | viability increase [3] 0.05% | viability [4] 109% | viability [5] 91.1% | inhibition [6] 1.35% | RAM network inhibition [7] 7.69%

O=C(CCSCCC(=O)NCc1cccs1)NCc1cccs1
inactive: growth inhibition [1] -5.92% | growth inhibition [2] 3.44% | viability increase [3] -1.73% | viability [4] 94.5% | viability [5] 96.3% | inhibition [6] 3.47% | RAM network inhibition [7] 2.86%

CCOc1ccc(NC(=O)Nc2ccc3c(c2)N(C)C(=O)CS3)cc1
inactive: growth inhibition [1] -12% | growth inhibition [2] -33.6% | viability increase [3] -4.56% | viability [4] 98.9% | viability [5] 89.1% | inhibition [6] 4.93% | RAM network inhibition [7] 5.76%

CN(CCNC(=O)C1(O)c2ccccc2NC(=O)N1c1ccccc1)Cc1ccccc1 (stereo unspecified)
inactive: growth inhibition [1] -15.6% | growth inhibition [2] -17.7% | viability increase [3] -2.03% | viability [4] 95.8% | viability [5] 93.2% | inhibition [6] 0.43% | RAM network inhibition [7] 2.02%

Cc1nc2ccc(S(=O)(=O)NC(C(=O)NCc3ccco3)C(C)C)cc2s1 (stereo unspecified)
inactive: growth inhibition [1] -6.93% | growth inhibition [2] -0.665% | viability increase [3] -2.43% | viability [4] 101% | viability [5] 101% | inhibition [6] 0.895% | RAM network inhibition [7] -0.06%

CCOC(=O)c1ccc(N2C(=O)c3n[nH]c(C)c3C2c2ccccn2)cc1 (stereo unspecified)
inactive: growth inhibition [1] 0.375% | growth inhibition [2] 3.62% | viability increase [3] 0.57% | viability [4] 108% | viability [5] 114% | inhibition [6] 0.195% | RAM network inhibition [7] 3.09%

CC(NC(=O)c1ccco1)C(c1cccs1)N1CCN(c2ccccc2)CC1 (stereo unspecified)
inactive: growth inhibition [1] -5.64% | growth inhibition [2] -18.3% | viability increase [3] -1.36% | viability [4] 87.7% | viability [5] 81.2% | inhibition [6] 1.74% | RAM network inhibition [7] 5.06%

CCn1cc(SCC(=O)NCc2ccc3c(c2)OCO3)c2ccccc21
inactive: growth inhibition [1] -9.14% | growth inhibition [2] -8.28% | viability increase [3] -1.84% | viability [4] 97.9% | viability [5] 92.7% | inhibition [6] 0.495% | RAM network inhibition [7] 3.73%

COCCN1Cc2cccc(C(=O)NCc3cccnc3)c2C1=O
inactive: growth inhibition [1] 3.25% | growth inhibition [2] 10.2% | viability increase [3] 0.03% | viability [4] 111% | viability [5] 101% | inhibition [6] 3.75% | RAM network inhibition [7] 0.51%

CCCS(=O)(=O)c1nc(S(=O)(=O)c2ccc(C)cc2)c(NCCN2CCOCC2)s1
inactive: growth inhibition [1] -8.93% | growth inhibition [2] -6.58% | viability increase [3] -0.11% | viability [4] 93.7% | viability [5] 86.7% | inhibition [6] 1.04% | RAM network inhibition [7] 6.38%

COCCCN1C(=O)C(O)=C(C(=O)c2ccc(C)o2)C1c1cccc(Br)c1 (stereo unspecified)
inactive: growth inhibition [1] -10.6% | growth inhibition [2] -3.15% | viability increase [3] -0.41% | viability [4] 106% | viability [5] 106% | inhibition [6] -0.2% | RAM network inhibition [7] 4.3%

CCOc1ccc(C(F)(F)F)cc1NC(C)=O
inactive: growth inhibition [1] -6.15% | growth inhibition [2] -9.57% | viability increase [3] -3.24% | viability [4] 90.4% | viability [5] 90.3% | inhibition [6] 0.62% | RAM network inhibition [7] 3.29%

COc1ccc(C2NC(=O)NC(C)=C2C(=O)Nc2cccc(C)c2C)cc1 (stereo unspecified)
inactive: growth inhibition [1] -6.41% | growth inhibition [2] 1.47% | viability increase [3] -1.09% | viability [4] 101% | viability [5] 103% | inhibition [6] 0.77% | RAM network inhibition [7] 1.64%

CCOC(=O)CC(=O)Nc1ccc(Br)cc1C(=O)O
inactive: growth inhibition [1] -18.4% | growth inhibition [2] -18.8% | viability increase [3] 1.24% | viability [4] 101% | viability [5] 97.2% | inhibition [6] 2.16% | RAM network inhibition [7] 7.52%

Cc1onc(-c2ccccc2Cl)c1C(=O)Nc1ccccc1C(N)=O
inactive: growth inhibition [1] -9.31% | growth inhibition [2] -29.5% | viability increase [3] -3.08% | viability [4] 90.2% | viability [5] 85.5% | inhibition [6] 0.895% | RAM network inhibition [7] 0.67%

CCSc1nnc(NC(=O)c2ccccc2)s1
inactive: growth inhibition [1] -19.1% | growth inhibition [2] 0.02% | viability increase [3] 1.94% | viability [4] 95.2% | viability [5] 98.7% | inhibition [6] 1.25% | RAM network inhibition [7] 4.7%

O=C1c2oc3ccccc3c(=O)c2C(c2cccc(O)c2)N1CCCN1CCOCC1 (stereo unspecified)
inactive: growth inhibition [1] -8.79% | growth inhibition [2] -7.73% | viability increase [3] -0.83% | viability [4] 102% | viability [5] 102% | inhibition [6] 0.37% | RAM network inhibition [7] 2.79%

CCOC(=O)c1ccc(NC2c3ccccc3C(=O)N2c2cccnc2)cc1 (stereo unspecified)
inactive: growth inhibition [1] 0.43% | growth inhibition [2] 1.2% | viability increase [3] -3.72% | viability [4] 65.5% | viability [5] 67.6% | inhibition [6] 0.67% | RAM network inhibition [7] 2.21%

C=CCn1c(N(C)C)nc2c1c(=O)[nH]c(=O)n2C
inactive: growth inhibition [1] -8.42% | growth inhibition [2] -12.5% | viability increase [3] 1.25% | viability [4] 109% | viability [5] 100% | inhibition [6] 2.38% | RAM network inhibition [7] 4.26%

CCOC(=O)CSc1n[nH]c(-c2ccco2)n1
inactive: growth inhibition [1] -16.1% | growth inhibition [2] -17% | viability increase [3] -1.01% | viability [4] 93.8% | viability [5] 102% | inhibition [6] 0.85% | RAM network inhibition [7] 4.21%

COc1ccccc1-c1nnc(SCC(=O)N2CCOCC2)o1
inactive: growth inhibition [1] -12.5% | growth inhibition [2] 0.015% | viability increase [3] -3.69% | viability [4] 93.8% | viability [5] 95.7% | inhibition [6] 1.75% | RAM network inhibition [7] 2.61%

CSc1nnc(Cn2c(=O)sc3ccccc32)n1-c1ccccc1
inactive: growth inhibition [1] -2.55% | growth inhibition [2] 3.38% | viability increase [3] -0.84% | viability [4] 104% | viability [5] 102% | inhibition [6] 2.03% | RAM network inhibition [7] 2.08%

CCn1c(C(C)NC(=O)c2cccs2)nc2ccccc21 (stereo unspecified)
inactive: growth inhibition [1] -1.68% | growth inhibition [2] -9.03% | viability increase [3] -1.68% | viability [4] 103% | viability [5] 91.9% | inhibition [6] 1.33% | RAM network inhibition [7] 6.3%

COc1ccc(-n2nc(C(=O)N3CCC(C#N)CC3)c3c4ccccc4n(C)c3c2=O)cc1
inactive: growth inhibition [1] -14.9% | growth inhibition [2] -27% | viability increase [3] -4.6% | viability [4] 92.2% | viability [5] 88.9% | inhibition [6] 1.95% | RAM network inhibition [7] 7.49%

CCNC(=O)Cc1ccc(NS(=O)(=O)c2ccc(F)cc2)cc1
inactive: growth inhibition [1] -7.1% | growth inhibition [2] 13.8% | viability increase [3] -2.21% | viability [4] 100% | viability [5] 94.6% | inhibition [6] 0.34% | RAM network inhibition [7] 2.36%

Clc1ccccc1CSc1nnc(-c2cccnc2)n1Cc1ccco1
inactive: growth inhibition [1] 2.38% | growth inhibition [2] 23.5% | viability increase [3] -4.89% | viability [4] 90.4% | viability [5] 91% | inhibition [6] 1.38% | RAM network inhibition [7] 4.7%

COc1ccc(-c2nc(CS(=O)CC(=O)NCc3cccnc3)c(C)o2)cc1OC (stereo unspecified)
inactive: growth inhibition [1] -1.92% | growth inhibition [2] -2.94% | viability increase [3] -2.64% | viability [4] 99.5% | viability [5] 94.8% | inhibition [6] 1.42% | RAM network inhibition [7] 0.68%

Cc1ccc2c(c1)c1c(n2CC(O)CN2C(=O)CNC2=O)C(=O)CCC1 (stereo unspecified)
inactive: growth inhibition [1] 3.38% | growth inhibition [2] 7.05% | viability increase [3] 4.52% | viability [4] 101% | viability [5] 101% | inhibition [6] 1.74% | RAM network inhibition [7] 3.57%

O=C(c1ccc(CNc2c(N3CCOCC3)c(=O)c2=O)cc1)N1CC=C(c2ccccc2)CC1
inactive: growth inhibition [1] -1.62% | growth inhibition [2] -7.31% | viability increase [3] -0.15% | viability [4] 95.3% | viability [5] 94.8% | inhibition [6] 2.02% | RAM network inhibition [7] 6.56%

Cc1nc(SC(C)C)[nH]c(=O)c1Cc1ccccc1
inactive: growth inhibition [1] -14.9% | growth inhibition [2] -4.47% | viability increase [3] -0.89% | viability [4] 98.4% | viability [5] 91.8% | inhibition [6] 1.1% | RAM network inhibition [7] 3.52%

COCCNC(=O)COc1ccccc1Cl
inactive: growth inhibition [1] -8.43% | growth inhibition [2] 0.04% | viability increase [3] -1.02% | viability [4] 95.4% | viability [5] 93.8% | inhibition [6] 0.815% | RAM network inhibition [7] 1.81%

CCc1cc2c(=O)c(Oc3ccccc3F)c(C)oc2c(CN(C)C)c1O
inactive: growth inhibition [1] -5.07% | growth inhibition [2] 9.37% | viability increase [3] -7.21% | viability [4] 95.2% | viability [5] 89.1% | inhibition [6] 3.73% | RAM network inhibition [7] 6.03%
